Laboratory results: ChEMBL document CHEMBL4007396, “New diphenylmethane derivatives as peroxisome proliferator-activated receptor alpha/gamma dual agonists endowed with anti-proliferative effects and mitochondrial activity” (Eur J Med Chem, 2017)
The source made the active and inactive calls. No cut-off for these calls is given here.

Key:
[1] = molecular target: T1, Bile acid receptor (Homo sapiens) (UniProt Q96RI1); test: Agonist activity at GAL4-fused human FXR LBD expressed in human HepG2 cells up to 2 uM after 20 hrs by luciferase reporter gene assay; assay type: cell-based
T1 sequence (whole entry): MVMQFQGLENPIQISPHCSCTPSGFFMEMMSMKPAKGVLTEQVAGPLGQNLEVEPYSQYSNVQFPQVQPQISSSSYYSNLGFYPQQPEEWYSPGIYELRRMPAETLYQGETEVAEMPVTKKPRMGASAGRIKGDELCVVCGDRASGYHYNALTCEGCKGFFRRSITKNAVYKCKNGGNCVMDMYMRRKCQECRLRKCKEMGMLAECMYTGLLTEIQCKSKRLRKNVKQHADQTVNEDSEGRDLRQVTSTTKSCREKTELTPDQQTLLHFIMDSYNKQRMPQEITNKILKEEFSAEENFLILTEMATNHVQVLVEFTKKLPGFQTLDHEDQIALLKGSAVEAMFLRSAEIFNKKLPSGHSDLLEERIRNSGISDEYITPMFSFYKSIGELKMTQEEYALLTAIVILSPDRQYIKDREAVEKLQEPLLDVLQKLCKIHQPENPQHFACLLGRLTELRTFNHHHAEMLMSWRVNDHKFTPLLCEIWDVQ
How it was run: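 HepG2 in MEM/10% FBS, calcium-phosphate co-transfection 24 h after seeding with GAL4-FXR-LBD (30 ng), pGAL5TKpGL3 luciferase reporter (100 ng) and pCMVβgal (250 ng); 4 h later, 20 h ligand exposure in triplicate. Luciferase normalized to β-galactosidase (ONPG); efficacy as % of maximal fold induction of chenodeoxycholic acid reference; tested up to 2 μM.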

HepG2 = test: Cytotoxicity against human HepG2 cells at >2 uM; assay type: cell-based
[2] = molecular target: T2, Peroxisome proliferator-activated receptor alpha (Homo sapiens, UniProt Q07869); test: Transactivation of GAL4-fused human PPARalpa LBD expressed in human HepG2 cells after 20 hrs by luciferase reporter gene assay; assay type: cell-based
T2 sequence (Q07869 whole entry): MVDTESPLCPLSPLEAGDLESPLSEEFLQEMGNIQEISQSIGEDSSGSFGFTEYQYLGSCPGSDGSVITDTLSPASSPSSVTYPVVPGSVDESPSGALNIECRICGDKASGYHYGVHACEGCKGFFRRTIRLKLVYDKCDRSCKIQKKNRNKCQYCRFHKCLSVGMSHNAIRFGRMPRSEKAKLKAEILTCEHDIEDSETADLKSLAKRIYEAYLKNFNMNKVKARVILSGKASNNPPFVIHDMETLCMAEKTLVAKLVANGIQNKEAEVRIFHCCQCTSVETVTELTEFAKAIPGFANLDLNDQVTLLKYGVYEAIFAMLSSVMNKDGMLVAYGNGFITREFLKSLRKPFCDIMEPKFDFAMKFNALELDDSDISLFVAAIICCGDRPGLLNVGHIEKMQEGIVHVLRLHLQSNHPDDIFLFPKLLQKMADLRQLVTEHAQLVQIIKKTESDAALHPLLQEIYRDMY

[3] = molecular target: T3, Peroxisome proliferator-activated receptor gamma (Homo sapiens, UniProt P37231); test: Transactivation of GAL4-fused human PPARgamma LBD expressed in human HepG2 cells after 20 hrs by luciferase reporter gene assay; assay type: cell-based
T3 sequence (P37231 whole entry): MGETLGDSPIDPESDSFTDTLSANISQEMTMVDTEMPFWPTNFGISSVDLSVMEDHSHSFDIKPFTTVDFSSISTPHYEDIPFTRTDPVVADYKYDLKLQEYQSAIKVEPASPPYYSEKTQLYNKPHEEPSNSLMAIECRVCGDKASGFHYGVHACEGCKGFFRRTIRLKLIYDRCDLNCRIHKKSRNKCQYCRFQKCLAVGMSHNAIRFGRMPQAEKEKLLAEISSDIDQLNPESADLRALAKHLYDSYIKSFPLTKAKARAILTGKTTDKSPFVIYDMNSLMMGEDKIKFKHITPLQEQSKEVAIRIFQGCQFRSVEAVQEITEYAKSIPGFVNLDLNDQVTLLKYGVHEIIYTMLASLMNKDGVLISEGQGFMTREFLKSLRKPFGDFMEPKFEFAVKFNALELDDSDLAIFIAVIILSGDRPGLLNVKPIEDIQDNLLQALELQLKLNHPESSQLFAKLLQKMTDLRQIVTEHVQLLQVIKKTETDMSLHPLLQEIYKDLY

[4] = molecular target: T4, Peroxisome proliferator-activated receptor delta (Homo sapiens, UniProt Q03181); test: Transactivation of GAL4-fused human PPARdelta LBD expressed in human HepG2 cells after 20 hrs by luciferase reporter gene assay; assay type: cell-based
T4 sequence (Q03181 whole entry): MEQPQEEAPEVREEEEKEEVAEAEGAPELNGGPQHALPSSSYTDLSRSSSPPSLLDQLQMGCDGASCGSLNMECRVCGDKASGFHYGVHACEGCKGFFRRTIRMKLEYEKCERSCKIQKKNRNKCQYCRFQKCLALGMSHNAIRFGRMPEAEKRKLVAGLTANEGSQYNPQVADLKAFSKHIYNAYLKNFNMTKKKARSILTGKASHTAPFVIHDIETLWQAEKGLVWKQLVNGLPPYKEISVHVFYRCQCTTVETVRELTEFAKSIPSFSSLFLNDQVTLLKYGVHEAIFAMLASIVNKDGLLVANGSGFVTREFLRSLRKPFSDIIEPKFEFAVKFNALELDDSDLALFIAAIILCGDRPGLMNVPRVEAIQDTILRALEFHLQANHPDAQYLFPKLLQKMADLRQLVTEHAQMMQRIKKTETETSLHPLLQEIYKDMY
How it was run: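 HepG2 cells seeded 10⁵/well, transfected after 24 h by calcium phosphate with GAL4-PPARδ-LBD (30 ng), pGAL5TKpGL3 luciferase reporter (100 ng) and pCMVβgal (250 ng); 4 h later treated 20 h in triplicate with ligands up to 2 μM. Luciferase in cell extracts normalised to β-galactosidase (ONPG); efficacy as % of maximal fold induction of reference agonist L-165,041; experiments repeated at least twice.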

[5] = molecular target: T2, Peroxisome proliferator-activated receptor alpha; test: Binding affinity to PPARalpha (unknown origin) assessed as thermodynamic dissociation constant by SPR assay
[6] = molecular target: T3, Peroxisome proliferator-activated receptor gamma; test: Binding affinity to PPARgamma (unknown origin) assessed as thermodynamic dissociation constant by SPR assay
[7] = molecular target: T4, Peroxisome proliferator-activated receptor delta; test: Binding affinity to PPARdelta (unknown origin) assessed as thermodynamic dissociation constant by SPR assay; settings: read-out: Kd
[8] = molecular target: T2, Peroxisome proliferator-activated receptor alpha; test: Binding affinity to PPARalpha (unknown origin) assessed as kinetic dissociation constant by SPR assay
[9] = molecular target: T3, Peroxisome proliferator-activated receptor gamma; test: Binding affinity to PPARgamma (unknown origin) assessed as kinetic dissociation constant by SPR assay
[10] = molecular target: T4, Peroxisome proliferator-activated receptor delta; test: Binding affinity to PPARdelta (unknown origin) assessed as kinetic dissociation constant by SPR assay
[11] = molecular target: T5, Peroxisome proliferator-activated receptor alpha (Homo sapiens) (UniProt Q07869); test: Agonist activity at PPARalpha in human HepG2 cells assessed as increase in CPT1 mRNA level at 1 uM after 24 hrs by RT-PCR method; assay type: cell-based
T5 sequence (whole entry): T2 sequence (Q07869 whole entry)
How it was run: (§1)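 Serum-free HepG2 exposed 24 h to 1 μM test agent (Wy-14,643 reference at 50 μM). RNA extracted from 1x10⁶ cells; TaqMan real-time RT-PCR for CAC, CPT1 or PPARα, normalized to β-actin. Mean ± SD of three independent duplicate experiments; one-way ANOVA with Bonferroni test.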

[12] = molecular target: T5, Peroxisome proliferator-activated receptor alpha (Homo sapiens); test: Agonist activity at PPARalpha assessed as induction of positive regulatory loop based receptor transcriptional activation by measuring upregulation of PPARalpha mRNA level in human HepG2 cells at 1 uM after 24 hrs by RT-PCR method; assay type: cell-based; how it was run: as §1
HT-29 = test: Growth inhibition of human HT-29 cells assessed as cell vitality up to 10 uM up to 72 hrs by hemocytometry relative to control; assay type: functional; design: scale not given: the % may be the effect or the level left
How it was run: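 Exponentially growing HT-29 colon adenocarcinoma cells (D-MEM, 10% FBS, 37 °C, 5% CO2) exposed to vehicle (DMSO, final <0.1%) or 1, 5 and 10 μM compound in 10% FBS medium for 24, 48 and 72 hs; cells washed, trypsinized and counted by Bürker hemocytometer, three counts per well. Viability relative to vehicle; mean ± SD of three independent experiments in duplicate.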

[13] = molecular target: T6, Peroxisome proliferator-activated receptor gamma (Homo sapiens) (UniProt P37231); test: Agonist activity at PPARgamma in human HT-29 cells assessed as upregulation of p21waf1/cip1 protein expression at 10 uM after 48 hrs by Western blot method; assay type: cell-based
T6 sequence (whole entry): T3 sequence (P37231 whole entry)
How it was run: (§2)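 HT-29 or HEK293T cells in DMEM/10% FBS treated 48 h with 10 μM compound (DMSO vehicle, final below 0.1%). RIPA lysates (with protease inhibitors), 80 μg protein per lane immunoblotted for p21waf1/cip1 with β-actin loading control; densitometric p21/β-actin ratio, mean ± SD of at least three independent experiments.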

HEK-293T = test: Effect on p21waf1/cip1 protein expression in HEK293T cells at 10 uM after 48 hrs by Western blot method; assay type: cell-based; settings: human; how it was run: as §2
[14] = molecular target: T6, Peroxisome proliferator-activated receptor gamma (Homo sapiens); test: Agonist activity at PPARgamma in human HT-29 cells harboring APC mutant assessed as inhibition of Wnt/beta-catenin signaling pathway by measuring decrease in c-Myc level at 10 uM treated for 24 hrs by Western blot method; assay type: cell-based
How it was run: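 RIPA lysates, 80 μg protein immunoblotted for c-Myc with β-actin loading control; c-Myc/β-actin densitometry, mean ± SD of at least three independent experiments.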

[15] = molecular target: T5, Peroxisome proliferator-activated receptor alpha (Homo sapiens); test: Agonist activity at PPARalpha in human HepG2 cells assessed as increase in CAC mRNA level at 1 uM after 24 hrs by RT-PCR method; assay type: cell-based; how it was run: as §1
[16] = molecular target: T5, Peroxisome proliferator-activated receptor alpha (Homo sapiens); test: Agonist activity at PPARalpha in human HepG2 cells assessed as increase in CAC protein expression level at 1 uM after 48 hrs by Western blot method; assay type: cell-based
How it was run: (§3)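 HepG2 serum-depleted 24 h, then treated 48 h with 1 μM compound (Wy-14,643 at 50 μM as reference). Nitrocellulose immunoblots probed for CAC, CPT1 or PPARα with β-actin loading control, chemiluminescent detection; band densitometry expressed as fold change versus untreated cells; three independent experiments.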

[17] = molecular target: T5, Peroxisome proliferator-activated receptor alpha (Homo sapiens); test: Agonist activity at PPARalpha in human HepG2 cells assessed as increase in CPT1 protein expression level at 1 uM after 48 hrs by Western blot method; assay type: cell-based; how it was run: as §3
[18] = molecular target: T5, Peroxisome proliferator-activated receptor alpha (Homo sapiens); test: Agonist activity at PPARalpha assessed as induction of positive regulatory loop based receptor transcriptional activation by measuring upregulation of PPARalpha protein expression level in human HepG2 cells at 1 uM after 48 hrs by Western blot method; assay type: cell-based; how it was run: as §3
[19] = molecular target: T5, Peroxisome proliferator-activated receptor alpha (Homo sapiens); test: Agonist activity at PPARalpha in human HepG2 cells assessed as increase in mitochondrial mass at 1 uM by CellLight Mitochondria-GFP staining based fluorescent microscopic method relative to control; assay type: cell-based
How it was run: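 Serum-free HepG2 at 60% confluence transduced with Mitochondria-GFP BacMam 2.0 (50 particles/cell) and given 1 μM compound or 50 μM Wy-14,643 for 24 h. Imaged at 20x with GFP filters (ex 485/em 535 nm); separately, SDS/Tris pH 7.5 lysates read at ex 475, em 500-550 nm. Mean ± SD of three experiments, ANOVA/Bonferroni.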

CC(Oc1ccc(Cc2ccc(OCc3coc(-c4ccccc4)n3)cc2)cc1)C(=O)O (configuration not stated)
Activity [1]: inactive
Activity (HepG2): Toxic
EC50 [2]: 39 nM
EC50 [3]: 290 nM

CCC(CC)(c1ccc(OCc2coc(-c3c(Cl)cccc3Cl)n2)cc1)c1ccc(OC(C)C(=O)O)cc1 (configuration not stated)
Activity [1]: inactive
Activity (HepG2): Toxic

CCC(CC)(c1ccc(OCc2nc(-c3ccccc3)oc2C)cc1)c1ccc(OC(C)C(=O)O)cc1 (configuration not stated)
Activity [1]: inactive
Activity (HepG2): Toxic

CCCc1c(OCCCOc2ccc(OCC(=O)O)cc2)ccc(C(C)=O)c1O
EC50 [4]: 20 nM
Kd [5]: Not Active
Kd [6]: Not Active
Kd [7]: 76.4 nM
Kd [8]: Not Active
Kd [9]: Not Active
Kd [10]: 0.43 s⁻¹

Cc1oc(-c2ccccc2)nc1COc1ccc(Cc2ccc(OC(C)C(=O)O)cc2)cc1 (configuration not stated)
Activity [1]: inactive
Activity (HepG2): Toxic
EC50 [2]: 100 nM
EC50 [3]: 290 nM
Activity [11]: Active
Activity [12]: Active
Activity (HT-29): 70%
Activity [13]: Active
Activity (HEK-293T): Non-Toxic
Activity [14]: Active
Activity [15]: Active
Activity [16]: Active
Activity [17]: Active
Activity [18]: Active
Activity [19]: 30%

CCC(CC)(c1ccc(OCc2nc(-c3c(Cl)cccc3Cl)oc2C)cc1)c1ccc(OC(C)C(=O)O)cc1 (configuration not stated)
Activity [1]: inactive
Activity (HepG2): Toxic

CN(CCOc1ccc(CC2SC(=O)NC2=O)cc1)c1ccccn1 (configuration not stated) [ROSIGLITAZONE]
Kd [5]: Not Active
Activity (HT-29): 65%
Kd [8]: Not Active

CCC(CC)(c1ccc(OCc2coc(-c3ccccc3)n2)cc1)c1ccc(OC(C)C(=O)O)cc1 (configuration not stated)
Activity [1]: inactive
Activity (HepG2): Toxic
